Published values pooled from the literature.
Protocols differ between the studies behind these lines.
Medium: plasma

| SMILES | species | route | dose | setting | measurement | value |
| --- | --- | --- | --- | --- | --- | --- |
| C=CC(=O)N1CCC([C@@H]2CCNc3c(C(N)=O)c(-c4ccc(Oc5ccccc5)cc4)nn32)CC1 | Sprague-Dawley rat | oral | 16 mg/kg |  | CL/F | 224 mL/min/kg |
| [2H]C([2H])([2H])NC(=O)c1cc(Oc2ccc(NC(=O)Nc3ccc(Cl)c(C(F)(F)F)c3)cc2)ccn1 | rat | oral | 40 mg/kg | single dose | CL/F | 2.67 mL/min/kg |
| C[C@H]1Oc2cc(cnc2N)-c2c(nn(C)c2C#N)CN(C)C(=O)c2ccc(F)cc21 | male Sprague-Dawley rat | oral | 10 mg/kg | single dose | CL/F | 66.7 mL/min/kg |
| C1=C/COCc2cc(ccc2OCCN2CCCC2)Nc2nccc(n2)-c2cccc(c2)COC/1 | rat | oral | 36 mg/kg |  | CL/F | 11700 mL/h |
| CC[C@H](C)[C@H](NC(=O)[C@@H]1CCCN1C(=O)CNC(=O)[C@H](Cc1ccccc1)NC(=O)[C@H](CC(N)=O)NC(=O)[C@H](CC(N)=O)NC(=O)[C@H](CO)NC(=O)[C@H](CO)NC(=O)[C@H](Cc1c[nH]cn1)NC(=O)[C@H](CCCNC(=N)N)NC(=O)[C@H](CC(C)C)NC(=O)[C@H](Cc1ccccc1)NC(=O)[C@H](CCC(=O)O)NC(=O)[C@H](C)NC(=O)[C@H](CC(C)C)NC(=O)[C@H](CCCNC(=N)N)NC(=O)[C@H](CCC(N)=O)NC(=O)[C@@H](NC(=O)[C@H](C)NC(=O)[C@@H]1CSSC[C@H](NC(=O)[C@H](CCCCN)NC(=O)CC[C@H](NC(=O)CCCCCCCCCCCCCCCCCCC(=O)O)C(=O)O)C(=O)N[C@@H](CC(N)=O)C(=O)N[C@@H]([C@@H](C)O)C(=O)N[C@@H](C)C(=O)N[C@@H]([C@@H](C)O)C(=O)N1)[C@@H](C)O)C(=O)N[C@@H](CC(C)C)C(=O)N1CCC[C@H]1C(=O)N1CCC[C@H]1C(=O)N[C@H](C(=O)N[C@@H](CC(N)=O)C(=O)N[C@H](C(=O)NCC(=O)N[C@@H](CO)C(=O)N[C@@H](CC(N)=O)C(=O)N[C@H](C(=O)N1CCC[C@H]1C(N)=O)[C@@H](C)O)C(C)C)[C@@H](C)O | male Sprague-Dawley rat | subcutaneous | 30 nmol/kg | single dose | CL/F | 0.112 mL/min/kg |
| CC[C@@H]([C@H](C)O)n1ncn(-c2ccc(N3CCN(c4ccc(OC[C@@H]5CO[C@@](Cn6cncn6)(c6ccc(F)cc6F)C5)cc4)CC3)cc2)c1=O | Sprague-Dawley rat | oral | 40 mg/kg |  | CL/F | 79 mL/min/kg |
| CNS(=O)(=O)c1ccc(Nc2ncc(C(F)(F)F)c(N3CCC[C@](C)(O)C3)n2)c(C)c1 | rat | intravenous | 2 mg/kg |  | clearance | 31 mL/min/kg |
| CCOc1c([C@H](C)n2nc(C)c3c(N)ncnc32)cc(Cl)c(F)c1[C@@H]1CNC(=O)C1 | male Sprague-Dawley rat | oral | 2 mg/kg | single dose | CL/F | 10.3 mL/min/kg |
| CNS(=O)(=O)c1ccc(Nc2ncc(C(F)(F)F)c([C@H]3CC[C@@](C)(O)CC3)n2)c(C)c1 | rat | intravenous | 2 mg/kg |  | clearance | 7 mL/min/kg |
| CCN(CC)Cc1ccc2cc(COC(=O)Nc3ccc(C(=O)NO)cc3)ccc2c1 | male Sprague-Dawley rat | oral | 10 mg/kg |  | CL/F | 20.2 mL/min/kg |
| Cc1cc(S(=O)(=O)NC2CC(N3CCN(CC4CCN(c5cccc6c5n(C)c(=O)n6C5CCC(=O)NC5=O)CC4)CC3)C2)ccc1Nc1ncc(C(F)(F)F)c(N2CCC[C@](C)(O)C2)n1 (some centres unmarked) | rat | intravenous | 2 mg/kg |  | clearance | 37 mL/min/kg |
| Cc1nc(Nc2ncc(C(=O)Nc3c(C)cccc3Cl)s2)cc(N2CC[C@H](O)C2)n1 | male Sprague-Dawley rat | intravenous | 1 mg/kg |  | clearance | 6.83 mL/min/kg |
| Cc1cc(S(=O)(=O)N[C@]2(C)C[C@H](N3CCN(CC4CCN(c5ccc6c(c5F)n(C)c(=O)n6C5CCC(=O)NC5=O)CC4)CC3)C2)ccc1Nc1ncc(C(F)(F)F)c(N2CCC[C@](C)(O)C2)n1 (some centres unmarked) | rat | intravenous | 2 mg/kg |  | clearance | 145 mL/min/kg |
| CNC(=O)c1cc(Oc2ccc(NC(=O)Nc3ccc(Cl)c(C(F)(F)F)c3)cc2)ccn1 | male Sprague-Dawley rat | oral | 100 mg/kg | single dose | CL/F | 96.7 mL/min/kg |
| Cc1cc(S(=O)(=O)N[C@H]2CC[C@H](CN3CCN(c4cccc(NC5CCC(=O)NC5=O)c4)CC3)CC2)ccc1Nc1ncc(C(F)(F)F)c(N2CCC[C@](C)(O)C2)n1 (some centres unmarked) | rat | intravenous | 2 mg/kg |  | clearance | 43 mL/min/kg |
| Cc1nc(Nc2ncc(C(=O)Nc3c(C)cccc3Cl)s2)cc(N2CC[C@@H](N)C2)n1 | male Sprague-Dawley rat | intravenous | 1 mg/kg |  | clearance | 135 mL/min/kg |
| CC(=O)O[C@@H]1CC[C@@]2(C)[C@@H](CC[C@]3(C)[C@@H]2C(=O)C=C2[C@@H]4[C@@H](C)[C@H](C)CC[C@]4(C)CC[C@]23C)[C@@]1(C)C(=O)O | female Wistar rat | oral | 1 mg/kg | single dose | CL/F | 0.332 mL/min/kg |
